The record followed here is ChEMBL document CHEMBL2040721, “Potent direct inhibitors of factor Xa based on the tetrahydroisoquinoline scaffold” (Eur J Med Chem, 2012).

One assay has as its target Chymotrypsinogen A (Bos taurus, UniProt P00766). Nature of the assay: Inhibition of bovine alpha-chymotrypsin using chromogenic spectrozyme CTY as substrate after 10 mins by spectrophotometry.
Assay [1] is described as follows: Selectivity index ratio of IC50 for bovine alpha-chymotrypsin to IC50 for human factor10a.
The species named for assay [2] is Homo sapiens. Nature of the assay: Selectivity index ratio of IC50 for human factor 2a to IC50 for human factor 10a.
For a further assay, the target named is T1, Coagulation factor XII (Homo sapiens, UniProt P00748).
T1 sequence (P00748 whole entry): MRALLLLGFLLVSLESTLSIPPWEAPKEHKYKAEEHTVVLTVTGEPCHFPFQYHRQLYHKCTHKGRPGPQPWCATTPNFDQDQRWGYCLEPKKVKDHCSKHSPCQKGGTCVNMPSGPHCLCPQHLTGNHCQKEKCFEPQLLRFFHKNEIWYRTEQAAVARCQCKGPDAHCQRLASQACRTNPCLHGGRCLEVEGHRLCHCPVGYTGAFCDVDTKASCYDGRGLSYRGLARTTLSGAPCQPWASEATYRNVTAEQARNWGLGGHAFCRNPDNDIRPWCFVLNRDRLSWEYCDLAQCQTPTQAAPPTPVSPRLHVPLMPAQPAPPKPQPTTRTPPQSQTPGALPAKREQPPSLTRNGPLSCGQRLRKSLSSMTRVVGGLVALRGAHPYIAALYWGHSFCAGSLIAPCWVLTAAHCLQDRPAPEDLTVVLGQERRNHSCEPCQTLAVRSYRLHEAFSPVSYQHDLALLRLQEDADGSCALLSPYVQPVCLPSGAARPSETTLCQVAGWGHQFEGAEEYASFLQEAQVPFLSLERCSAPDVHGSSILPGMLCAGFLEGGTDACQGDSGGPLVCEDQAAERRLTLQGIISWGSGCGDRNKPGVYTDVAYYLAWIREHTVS
Description: Inhibition of factor 12a using chromogenic spectrozyme 12a as substrate after 10 mins by spectrophotometry.

The species entered for assay [3] is Homo sapiens. Nature of the assay: Selectivity index ratio of IC50 for factor 12a to IC50 for human factor 10a.
Assay [4] deals with Plasma. Description: Anticoagulant activity in human plasma assessed as concentration required to double the activated […] time incubated for 4 mins prior to CaCl2-challenge by fibrometry. Format: functional.
The target of another assay is Prothrombin (Homo sapiens, UniProt P00734). Nature of the assay: Inhibition of human factor 2a using chromogenic spectrozyme TH as substrate after 10 mins by spectrophotometry.
Assay [5] is described as follows: Selectivity index ratio of IC50 for bovine trypsin to IC50 for human factor10a.
Assay [6] is filed under the species Homo sapiens. Nature of the assay: Selectivity index ratio of IC50 for human factor 11a to IC50 for human factor 10a.
The next assay has as its target Coagulation factor IX (Homo sapiens, UniProt P00740). Nature of the assay: Inhibition of human factor 9a using chromogenic spectrozyme 9a as substrate after 10 mins by spectrophotometry.
For assay [7], the system named is Plasma. Description: Anticoagulant activity in human plasma assessed as concentration required to double the prothrombin time incubated for 30 s prior to thromboplastin addition by fibrometry.
Assay [8] is filed under the species Homo sapiens. Description: Selectivity index ratio of IC50 for human factor 9a to IC50 for human factor 10a.
A short description of assay [9]: Inhibition of bovine trypsin using chromogenic S2222 as substrate after 10 mins by spectrophotometry. Also on record: species or system Bos taurus.
A further assay concerns the target Coagulation factor X (Homo sapiens, UniProt P00742). Description: Inhibition of human factor 10a using chromogenic spectrozyme F10a as substrate after 10 mins by spectrophotometry. Summed up:
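Human plasma FXa pre-incubated 10 min at 37 °C with inhibitor (twelve concentrations, 0.015–500 μM in well) in pH 7.4 buffer, then Spectrozyme FXa added. Initial rate of A405 rise gives residual activity relative to no-inhibitor control. Duplicate or triplicate; logistic fit gives IC50, efficacy and Hill slope. Organic solvent held constant, <2.5% v/v.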

The target in a further assay is T2, Coagulation factor VII (Homo sapiens, UniProt P08709).
T2 sequence (P08709 whole entry): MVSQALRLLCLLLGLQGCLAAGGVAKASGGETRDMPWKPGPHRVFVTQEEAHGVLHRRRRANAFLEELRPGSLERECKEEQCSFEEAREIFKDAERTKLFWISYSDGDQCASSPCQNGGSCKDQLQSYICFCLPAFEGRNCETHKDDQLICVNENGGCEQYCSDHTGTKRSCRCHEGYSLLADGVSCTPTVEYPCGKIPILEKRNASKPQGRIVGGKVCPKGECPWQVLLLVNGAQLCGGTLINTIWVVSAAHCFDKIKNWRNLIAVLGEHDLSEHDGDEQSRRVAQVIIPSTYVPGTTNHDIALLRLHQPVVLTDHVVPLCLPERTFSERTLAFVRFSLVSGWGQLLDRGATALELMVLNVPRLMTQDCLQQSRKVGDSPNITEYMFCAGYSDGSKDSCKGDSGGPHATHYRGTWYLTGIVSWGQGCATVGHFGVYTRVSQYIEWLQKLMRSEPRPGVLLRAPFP
Description: Inhibition of human factor 7a using chromogenic spectrozyme 7a as substrate after 10 mins by spectrophotometry.

Another assay deals with Coagulation factor XI (Homo sapiens, UniProt P03951). Description: Inhibition of human factor 11a using chromogenic S2366 as substrate after 10 mins by spectrophotometry.
Sequence of Coagulation factor XI (P03951 19-387 limits assumed): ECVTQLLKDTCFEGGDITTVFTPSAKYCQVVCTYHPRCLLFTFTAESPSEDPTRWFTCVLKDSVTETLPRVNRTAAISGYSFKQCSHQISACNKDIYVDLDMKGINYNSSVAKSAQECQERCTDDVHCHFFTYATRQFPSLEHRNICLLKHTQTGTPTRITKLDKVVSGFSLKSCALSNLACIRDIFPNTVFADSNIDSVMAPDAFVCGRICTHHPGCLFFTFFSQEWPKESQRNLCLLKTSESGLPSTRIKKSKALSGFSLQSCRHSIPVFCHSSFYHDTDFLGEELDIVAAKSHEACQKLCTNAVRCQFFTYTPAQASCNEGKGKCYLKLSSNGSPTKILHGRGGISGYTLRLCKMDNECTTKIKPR
Sequence of Coagulation factor XI (P03951 388-625 limits assumed): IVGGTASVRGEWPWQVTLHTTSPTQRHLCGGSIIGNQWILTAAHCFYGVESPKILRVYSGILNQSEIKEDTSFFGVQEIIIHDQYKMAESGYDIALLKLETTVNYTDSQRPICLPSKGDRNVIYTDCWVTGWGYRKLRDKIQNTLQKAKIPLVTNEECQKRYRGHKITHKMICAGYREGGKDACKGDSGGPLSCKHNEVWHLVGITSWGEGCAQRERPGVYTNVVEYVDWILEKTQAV
The species named for assay [10] is Homo sapiens. Description: Selectivity index ratio of IC50 for human factor 7a to IC50 for human factor 10a.

One may read the IC50 as the concentration at which inhibition is half-maximal. Higher therefore signals weaker potency.

Sequence of Coagulation factor IX (P00740 47-191 limits assumed): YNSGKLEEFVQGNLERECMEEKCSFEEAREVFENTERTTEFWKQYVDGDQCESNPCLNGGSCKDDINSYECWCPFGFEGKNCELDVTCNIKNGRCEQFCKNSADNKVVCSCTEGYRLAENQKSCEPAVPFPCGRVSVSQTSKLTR
Sequence of Coagulation factor IX (P00740 227-461 limits assumed): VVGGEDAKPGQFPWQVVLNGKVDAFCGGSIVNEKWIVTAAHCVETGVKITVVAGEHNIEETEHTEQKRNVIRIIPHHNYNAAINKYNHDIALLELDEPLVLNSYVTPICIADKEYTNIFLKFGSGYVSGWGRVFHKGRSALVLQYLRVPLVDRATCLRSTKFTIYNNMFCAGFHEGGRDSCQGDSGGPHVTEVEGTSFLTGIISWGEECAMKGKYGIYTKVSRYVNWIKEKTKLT
Sequence of Coagulation factor X (P00742 41-179 limits assumed): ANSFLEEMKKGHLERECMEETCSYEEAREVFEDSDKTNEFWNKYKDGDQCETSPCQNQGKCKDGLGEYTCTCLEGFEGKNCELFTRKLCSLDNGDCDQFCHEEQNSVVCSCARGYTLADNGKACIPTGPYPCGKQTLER
Sequence of Coagulation factor X (P00742 235-488 limits assumed): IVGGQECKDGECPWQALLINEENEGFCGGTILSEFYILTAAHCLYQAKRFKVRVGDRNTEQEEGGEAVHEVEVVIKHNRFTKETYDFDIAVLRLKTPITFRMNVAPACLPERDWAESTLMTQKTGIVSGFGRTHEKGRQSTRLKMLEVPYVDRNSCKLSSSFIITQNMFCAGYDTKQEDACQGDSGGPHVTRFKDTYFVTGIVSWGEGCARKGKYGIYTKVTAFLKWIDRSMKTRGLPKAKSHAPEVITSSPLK

As for `O=C(Nc1ccc(N2CCOCC2=O)cc1)[C@H]1Cc2ccccc2CN1C(=O)Cc1ccc(Cl)cc1`, the IC50 against Chymotrypsinogen A is 75.3 µM; against Coagulation factor XII, > 500 µM; on Prothrombin, > 500 µM; at Coagulation factor IX it was > 1000 µM; in [9], > 100 µM; against Coagulation factor X, 0.27 µM. In addition, the IC50 against Coagulation factor VII is > 1000 µM; against Coagulation factor XI, > 500 µM. For the same molecule, the Ratio IC50 in [1] is 279; in the assay filed under Homo sapiens [2], > 1850; in the assay listed under Homo sapiens [3], > 1850; in assay [5], > 370; in the assay filed under Homo sapiens [6] it was > 1850; in the assay listed under Homo sapiens [8], > 3700. The Ratio IC50 in the assay filed under Homo sapiens [10] is > 3700. In addition, in the assay with Plasma [4], the 2aPTT was found to be 20.2 µM. Besides, the 2PT with Plasma [7] amounted to 17.1 µM.
